Measurements pooled from the literature.
Lines come from different studies, so protocols differ.

CC1=C(C(=O)OC(C)(C)C)C(=O)/C(=C\c2cc(C)n(-c3ccccc3C(F)(F)F)c2C)N1  half-life (metabolic stability; mouse, liver microsomes; 1 µM): 20 min
CCOC(=O)[C@@]12C[C@@H]1[C@@H](n1ccc3c(NC)nc(C#Cc4ccc(Cl)s4)nc31)[C@H](O)[C@@H]2O  concentration (male Sprague-Dawley rat, plasma; intravenous, 0.5 mg/kg, 4 h): 1.88 ng/mL
Cc1noc(C)c1Cn1cc(N2C(=O)N(Cc3cccc(O)c3)C(C)(C)C2=O)cn1  concentration (male Sprague-Dawley rat, plasma; oral, 100 mg/kg, 2 h, single dose): 3.8 ng/mL
COC(=O)[C@H](N)CSSC[C@@H](N)C(=O)OC  half-life (chemical stability; rat, plasma): 8.14 min
COc1ccc2c(=O)n(C)c(-c3ccccc3)nc2c1  concentration (male Sprague-Dawley rat, brain; oral, 30 mg/kg, 30 min, single dose): 20.4 ng/g
CCc1cc(-c2noc(-c3cc(OC)nc(C4CCCC4)c3)n2)cc(C)c1OC[C@@H](O)CO  concentration (Wistar rat, plasma; oral, 10 mg/kg, 24 h, single dose): 350 ng/mL
Cc1noc(C)c1Cn1cc(N2C(=O)CN(Cc3cccc(O)c3)C2=O)cn1  concentration (male Sprague-Dawley rat, plasma; intravenous, 1 mg/kg, 30 min): 12.1 ng/mL
COc1cccc(-c2n[nH]c(SCc3ccccn3)n2)c1OC  concentration (male Sprague-Dawley rat, plasma; oral, 10 mg/kg, 30 min, single dose): 21400 ng/mL
CCOC(=O)C1=C(C)N/C(=C/c2cc(C)n(-c3ccc(CN4CCCCC4)cc3)c2C)C1=O  half-life (metabolic stability; mouse, liver microsomes; 1 µM): 29 min
Cc1ccc(-c2cc(C(F)(F)F)nn2-c2ccc(S(N)(=O)=O)cc2)cc1  concentration (male Sprague-Dawley rat, plasma; oral, 20 mg/kg, 4 h): 1500 nM
COc1cc2c3c(n(CCCN4CCOCC4)c(=O)c2cc1OC)-c1cc2c(cc1C3=O)OCO2  half-life (female Fischer 344 rat, plasma; intravenous, 12 mg/m², single dose): 252 min
CCOC(=O)C1=C(C)N/C(=C/c2cc(C)n(-c3ccc(CN(C)C)cc3)c2C)C1=O  half-life (metabolic stability; mouse, liver microsomes; 1 µM): 56 min
CCc1cc(C(=O)NC)c2nccc(N3CCc4c(cc(Cn5ccnc5)cc4-c4cn(C)nc4C(F)(F)F)C3=O)c2c1  half-life (male Sprague-Dawley rat, plasma; oral, 50 mg/kg): 36 min
Oc1c(Br)cc(Cl)c2cccnc12  half-life (Sprague-Dawley rat, plasma; intravenous, 2 mg/kg): 534 min
CCc1cc(OC)c2nccc(N3CCc4c(cc(Cn5ccnc5)cc4-c4cn(C)nc4C(F)(F)F)C3=O)c2c1  C0 (male Sprague-Dawley rat, plasma; intravenous, 3 mg/kg): 1150 ng/mL
CCOC(=O)C1=C(C)N/C(=C/c2cc(C)n(-c3ccc(OC)cc3)c2C)C1=O  half-life (metabolic stability; mouse, liver microsomes; 1 µM): 32 min
